These results are taken from PubChem BioAssay AID1381 (University of Pittsburgh Molecular Library Screening Center, 2008).

The whole screen tested about 220,000 compounds, of which about 1,000 (0.45%) were called active.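 How the source made its calls: active means plate z-score of nuclear minus cytoplasmic receptor signal below a set negative limit, without overly bright fluorescence or cell loss (cut at about -3.5 in these data, passing the limit was not always enough); inactive means the rest, inconclusive results apart.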 Shown is part of a subset that was picked to be rich in actives.

The test is described as follows: inhibitors of GR-EGFP nuclear translocation, primary screen, dynein cargo transport inhibitor project, imaging, high-content, 3617.4 mouse cells (AID 1381). The settings on record: stimulated with dexamethasone, 1 µM. A digest of the protocol: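 medium = tetracycline-free induction medium containing charcoal-stripped FBS | probe or stimulus = dexamethasone, 1.0 µM final | timing = 48 h induction, then 1 h compound, then 30 min agonist, 37 °C | detection = automated 10x imaging of fixed Hoechst-stained cells | read-out basis = nuclear versus cytoplasmic GR-EGFP signal, averaged per well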

[1] abbreviates: measured here: cell count per field, at 20 µM.
Where [2] appears, read: measured here: cytoplasmic GR-EGFP intensity, at 20 µM, stronger effect = higher value.
Setting [3] is: measured here: nuclear GR-EGFP intensity, at 20 µM, stronger effect = lower value.
Setting [4] is: measured here: cell count per field, at 50 µM.
The mark [5] stands for this setting: measured here: cytoplasmic GR-EGFP intensity, at 50 µM, stronger effect = higher value.
Where [6] appears, read: measured here: nuclear GR-EGFP intensity, at 50 µM, stronger effect = lower value.

With `Cn1cnnc1SCC(=O)NNC(=O)COc1ccc(Br)cc1`, the z-score was 0.431 (inactive) (at 20 µM, stronger effect = lower value); 0.453 under setting [1]; -0.218 under setting [2]; -0.126 under setting [3].
For `CCCc1nc2oc3c(=O)[nH]cnc3c2c2c1COC(C)(C)C2`, in that order: -0.456 (inactive), 0.775, -0.274 and -0.288.
As for `COCCN(CCOC)C(=S)Nc1ccccc1Cl`, the z-score was -0.23 (inactive) (at 20 µM, stronger effect = lower value); 0.546 under setting [1]; 0.025 under setting [2]; -0.44 under setting [3].
On to `O=C(NCCOCc1ccc(Cl)cc1)c1ncn[nH]1`, for which the z-score is 0.731 (inactive) (at 20 µM, stronger effect = lower value); -0.271 under setting [1]; -0.00295 under setting [2]; 0.605 under setting [3].
For `Cc1ccc(NC(=O)CN(C)Cc2ccc(F)cc2)c([N+](=O)[O-])c1`, in that order: -0.244 (inactive), -0.235, -0.22 and -0.284.
With `COc1ccccc1NC(=O)c1ccc(C)s1`, the z-score is 0.335 (inactive) (at 50 µM, stronger effect = lower value); -0.862 under setting [4]; -0.265 under setting [5]; 0.226 under setting [6].
On to `Cc1ccc(C(C)NC(=O)Cn2nc(C)c([N+](=O)[O-])c2C)cc1` (stereo not given), for which the z-score by setting is: (at 20 µM, stronger effect = lower value) -0.784 (inactive); under setting [1], 0.727; under setting [2], -0.261; under setting [3], -0.607.
Taken in the same sequence, the figures for `O=[N+]([O-])c1cccc(-c2nnc3c4ccccc4c4ccccc4n23)c1` were -0.00649 (inactive), 0.483, 1.22 and 0.469.
Taken in the same sequence, the figures for `CC(OC(=O)c1ccccc1N1C(=O)C2C3CCC(C3)C2C1=O)C(=O)c1ccccc1` (stereo not given) were 0.064 (inactive), -1.14, -0.233 and -0.118.
In the case of `CCN(CC)S(=O)(=O)c1ccc2c3c(cccc13)C(=O)S2`, the z-score runs as follows: (at 50 µM, stronger effect = lower value) -0.224 (inactive); under setting [4], 0.583; under setting [5], -0.26; under setting [6], -0.962.
For `CCCCCCc1cc2cc(-c3nnc(-c4cccc(OC)c4)o3)c(=O)oc2cc1O`, the z-score (at 50 µM, stronger effect = lower value) is -2.6 (inactive); the z-score under setting [4] worked out at -0.146; the z-score under setting [5] was 22.1; the z-score under setting [6] stood at 2.79.
With `COc1cc2c(cc1O)C(SC)=NC(C)(C)C2`, the z-score runs as follows: (at 50 µM, stronger effect = lower value) -4 (active); under setting [4], -1.21; under setting [5], 2.4; under setting [6], -1.15.
Take `Cc1ccc(S(=O)(=O)C2C(=O)NC3(C)CC2c2ccccc2O3)cc1` (stereo not given): the z-score is, setting by setting: (at 20 µM, stronger effect = lower value) -0.689 (inactive); under setting [1], -0.187; under setting [2], -0.199; under setting [3], -0.503.
Taken in the same sequence, the figures for `O=C(/C=C/c1cccs1)c1cc(Cl)ccc1OC(=O)N1CCOCC1` were -4.66 (active), 0.865, 0.34 and -2.08.
Taken in the same sequence, the figures for `Fc1ccccc1/C=C1\CCCC2=C1Nc1ncnn1C2c1ccccc1F` (stereo not given) were -4.08 (active), 0.757, 0.917 and -1.5.
Taken in the same sequence, the figures for `Cc1ccc(S(=O)(=O)NC(=O)N2CCCN(Cc3ccc(F)cc3)CC2)cc1` were -0.425 (inactive), 0.12, -0.231 and -0.245.
As to `COc1ccc(C2/C=C\CN(S(=O)(=O)c3cccs3)CC(=O)N2Cc2ccc(F)cc2)cc1` (stereo not given), the z-score was 1.14 (inactive) (at 20 µM, stronger effect = lower value); -0.515 under setting [1]; -0.824 under setting [2]; 0.466 under setting [3].
For `CCC(=O)Nc1cccc(C2=NOC3(C2)C[C@@H](C(N)=O)N(C(=O)c2cc([N+](=O)[O-])cc([N+](=O)[O-])c2C)C3)c1` (stereo not given in full), in that order: -0.341 (inactive), -0.348, -0.641 and 0.119.
For `O=C(NCCCN1CCOCC1)c1ccc([N+](=O)[O-])cc1[N+](=O)[O-]`, in that order: -0.163 (inactive), 0.317, -0.243 and 0.0502.
As to `Cn1c(=O)c([N+](=O)[O-])c(Oc2ccccc2)c2ccccc21`, the z-score reads like this: (at 20 µM, stronger effect = lower value) -6.51 (active); under setting [1], 0.669; under setting [2], 1.62; under setting [3], -2.76.
Taken in the same sequence, the figures for `Cc1cc(SCC(=O)c2ccccc2)nc(SCC(=O)c2ccccc2)n1` were 3.42 (inactive), -0.936, -0.199 and -0.0972.
With `O=C(COC(=O)c1ccccc1)Nc1cccc(S(=O)(=O)N2CCOCC2)c1`, the z-score by setting is: (at 20 µM, stronger effect = lower value) 0.599 (inactive); under setting [1], -0.0984; under setting [2], -0.271; under setting [3], 0.704.
For `NNC(=O)c1ccc(Cl)cc1Cl`, in that order: 0.203 (inactive), -0.823, -0.243 and 0.206.
With `CC(=O)N/C(=C\c1ccc(F)cc1)C(=O)NC(Cc1ccccc1)C(=O)O` (stereo not given), the z-score (at 20 µM, stronger effect = lower value) is -0.458 (inactive); the z-score under setting [1] was 0.748; the z-score under setting [2] is -0.217; the z-score under setting [3] is 0.179.
Taken in the same sequence, the figures for `Cc1cc(=O)oc2c1c(C)nn2-c1ccc(Cl)cc1` were -0.357 (inactive), 1.43, -0.242 and -0.696.
Taken in the same sequence, the figures for `Nc1ccccc1SC(C[N+](=O)[O-])c1ccccc1` (stereo not given) were -4.57 (active), -0.167, 2.56 and -1.84.
Taken in the same sequence, the figures for `O=C(Nn1c(SCc2ccc([N+](=O)[O-])cc2)nc2ccccc2c1=O)c1ccc(F)cc1` were -0.621 (inactive), 3.84, -0.327 and -0.596.
In the case of `COc1ccc(C(=O)NCC(=O)N/N=C/c2ccc([N+](=O)[O-])s2)cc1OC`, the z-score reads like this: (at 20 µM, stronger effect = lower value) -0.653 (inactive); under setting [1], 0.617; under setting [2], -0.211; under setting [3], -0.24.
For `NS(=O)(=O)c1ccc(CCNC(=O)NC2CCCCC2)cc1`, in that order: 0.431 (inactive), 0.299, -0.269 and 0.126.
In the case of `CCC1(CC)NC(=O)N(CC(=O)OCC(=O)NC(=O)c2ccccc2)C1=O`, the z-score is, setting by setting: (at 20 µM, stronger effect = lower value) -0.1 (inactive); under setting [1], 1.43; under setting [2], -0.273; under setting [3], 0.236.
Taken in the same sequence, the figures for `O=C(CSc1nnc(-c2cccnc2)n1Cc1ccco1)c1ccc(Cl)cc1` were -0.358 (inactive), -0.0648, -0.209 and -0.055.
For `COCCN(Cc1nc(-c2ccc(C(F)(F)F)cc2)no1)C(C)C`, in that order: -0.214 (inactive), 0.527, -0.267 and 0.0742.
For the compound `C[C@@H]1C[C@@H]2O[C@H]2/C=C\C=C\C(=O)Cc2c(Cl)c(O)cc(O)c2C(=O)O1`, the z-score is -3.8 (active) (at 20 µM, stronger effect = lower value); 0.512 under setting [1]; 1.82 under setting [2]; -1.89 under setting [3].
For `Cc1c(C(=O)Nc2ccccc2)sc2nc3n(c(=O)c12)CCCCC3`, in that order: 0.507 (inactive), 0.149, -0.32 and 0.154.
For `O=C(Nc1ccn(Cc2ccccc2)n1)c1n[nH]c([N+](=O)[O-])c1Cl`, in that order: 1.15 (inactive), -1.23, -0.194 and 0.757.
